Measurements from different studies.
Protocols differ between the studies behind these lines. pEC50, pIC50, pKd, pKi: −log10 of the molar value.
HTR2C: 5-hydroxytryptamine receptor 2C (HTR2C, Homo sapiens, UniProt P28335)
HLA class I histocompatibility antigen, B alpha chain: HLA class I histocompatibility antigen, B alpha chain (Homo sapiens, UniProt P01889)
HTR2B: 5-hydroxytryptamine receptor 2B (HTR2B, Homo sapiens, UniProt P41595)
PLK1 polo-box: Serine/threonine-protein kinase PLK1, polo-box (PLK1, Homo sapiens, UniProt P53350)

SMILES	target	observed	action	technique	pH	quantity	result
COc1cc(C(F)(F)F)c(OC)cc1C1CCCNC1 (stereo not shown)	HTR2C	calcium signal	agonist	–	–	pEC50	7.15
CC[C@H](C)[C@H](NC(=O)[C@H](Cc1ccccc1)NC(=O)[C@@H]1CCCN1C(=O)CNC(=O)[C@H](Cc1ccc(O)cc1)NC(=O)[C@H](CCSC)NC(=O)[C@@H](N)CCCNC(=N)N)C(=O)N[C@@H](Cc1c[nH]cn1)C(=O)N[C@@H](Cc1ccccc1)C(=O)O	HLA class I histocompatibility antigen, B alpha chain	cell-free assay	–	–	–	pIC50	4.50
COc1cc2c(cc1OC)CN(CCc1ccc(NC(=O)c3cccc4c(=O)c5cccc(OC)c5[nH]c34)cc1)CC2	HTR2B	cell-free assay	–	–	–	pKi	6.65
O=[N+]([O-])c1ccc(O)c([N+](=O)[O-])c1	Casein kinase I isoform delta (CSNK1D, Homo sapiens, UniProt P48730)	binding	–	SPR	–	pKd	< 4.30
COc1cc2c(cc1OC)-c1c(OC)c(OC)cc3c1[C@H](C2)N(C)CC3	HTR2B	ligand displacement	–	radioligand	–	pKi	6.67
CC[C@H](C)[C@H](NC(=O)[C@@H](N)CCSC)C(=O)N[C@@H](Cc1ccccc1)C(=O)N[C@@H](CC(=O)O)C(=O)N[C@@H](CCCCN)C(=O)N1CCC[C@H]1C(=O)N[C@H](C(=O)N[C@@H](Cc1ccc(O)cc1)C(=O)N[C@@H](Cc1ccccc1)C(=O)O)C(C)C	HLA class I histocompatibility antigen, B alpha chain	cell-free assay	–	–	–	pIC50	4.44
COc1cc(CCNC(CO)c2ccccc2)c(OC)cc1C#N (stereo not shown)	HTR2C	G protein activation	agonist	BRET	–	pEC50	5.54
COc1cc2c3c(c1OC)-c1c(cccc1OC)CC3N(C)CC2 (racemic)	HTR2B	ligand displacement	–	radioligand	–	pKi	6.22
CCCCC1CNC2CCc3ccc(OC)cc3C12 (racemic)	HTR2B	ligand displacement	–	radioligand	–	pKi	6.77
CC[C@H](C)[C@H](NC(=O)[C@@H](NC(=O)[C@H](CCCCN)NC(=O)[C@H](Cc1c[nH]cn1)NC(=O)[C@H](Cc1ccc(O)cc1)NC(=O)[C@H](CCSC)NC(=O)[C@@H](N)CCCNC(=N)N)C(C)C)C(=O)N[C@H](C(=O)N[C@@H](Cc1ccccc1)C(=O)O)[C@@H](C)O	HLA class I histocompatibility antigen, B alpha chain	cell-free assay	–	–	–	pIC50	5.76
CC[C@H](C)[C@H](NC(=O)[C@@H]1CCCN1C(=O)[C@H](CCC(=O)O)NC(=O)[C@H](CC(C)C)NC(=O)[C@@H](N)C(C)C)C(=O)N[C@@H](CC(C)C)C(=O)N[C@@H](Cc1c[nH]cn1)C(=O)N[C@@H](CO)C(=O)N[C@H](C(=O)O)[C@@H](C)OP(=O)(O)O	PLK1 polo-box	binding	–	MST	pH 8	pKd	7.86
CCCC(NCCc1cc(OC)c(C#N)cc1OC)c1ccccc1O (stereo not shown)	HTR2C	calcium signal	agonist	–	–	pEC50	5.10
CC[C@H](C)[C@H](NC(=O)[C@@H](N)CCCNC(=N)N)C(=O)N[C@@H](Cc1ccc(O)cc1)C(=O)NCC(=O)N1CCC[C@H]1C(=O)N1CCC[C@H]1C(=O)N[C@@H](Cc1c[nH]cn1)C(=O)N[C@@H](CCC(N)=O)C(=O)N[C@@H](Cc1ccccc1)C(=O)O	HLA class I histocompatibility antigen, B alpha chain	cell-free assay	–	–	–	pIC50	5.64
CC[C@H](C)[C@H](NC(=O)[C@@H](N)CCC(=O)O)C(=O)N[C@@H](C)C(=O)N1CCC[C@H]1C(=O)N[C@H](C(=O)N[C@@H](CC(C)C)C(=O)N[C@@H](Cc1c[nH]cn1)C(=O)N[C@@H](CO)C(=O)N[C@H](C(=O)O)[C@@H](C)OP(=O)(O)O)C(C)C	PLK1 polo-box	binding	–	MST	pH 8	pKd	7.57
CC(C)C[C@H](NC(=O)[C@@H]1CCCN1C(=O)[C@H](Cc1c[nH]c2ccccc12)NC(=O)[C@H](CC(=O)O)NC(=O)[C@H](Cc1ccc(O)cc1)NC(=O)[C@@H](NC(=O)[C@@H](N)Cc1ccc(O)cc1)C(C)C)C(=O)N[C@H](C(=O)N[C@@H](Cc1ccccc1)C(=O)O)[C@@H](C)O	HLA class I histocompatibility antigen, B alpha chain	cell-free assay	–	–	–	pIC50	4.62
O=C1Nc2ccc3ncsc3c2/C1=C/c1cnc[nH]1	Serine/threonine-protein kinase Nek6 (NEK6, Homo sapiens, UniProt Q9HC98)	enzyme activity	inhibitor	–	–	pIC50	4.56
